Results taken from ChEMBL document CHEMBL4368930, “Synthesis and anti-HSV activity of tricyclic penciclovir and hydroxybutylguanine derivatives” (Bioorg Med Chem, 2019).

Columns and labels:
Human alphaherpesvirus 1 [1] = assay: Antiviral activity against thymidine kinase deficient and aciclovir resistant herpes simplex virus 1 KOS infected in HEL cells assessed as reduction in virus-induced cytopathogenicity by microscopic analysis; format: functional, organism-based; settings: Human alphaherpesvirus 1, strain KOS
[2] = Cytotoxicity against HEL cells assessed as effect on cell morphology at 0.32 to 200 uM by microscopic analysis; format: cell-based; settings: human
Human alphaherpesvirus 2 = assay: Antiviral activity against herpes simplex virus 2 G infected in HEL cells assessed as reduction in virus-induced cytopathogenicity by microscopic analysis; format: functional, organism-based; settings: Human alphaherpesvirus 2, G
Method in brief: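 Confluent cell monolayers were inoculated with 100 CCID50 of virus or 20 PFU. After a 1–2 h adsorption, residual virus was removed and cultures were incubated with the test compounds at 200, 40, 8, 1.6 and 0.32 μM. Cytopathicity was scored once it was complete in untreated infected controls.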

Human alphaherpesvirus 1 [3] = assay: Antiviral activity against herpes simplex virus 1 KOS infected in HEL cells assessed as reduction in virus-induced cytopathogenicity by microscopic analysis; format: functional, organism-based; settings: Human alphaherpesvirus 1, strain KOS
Human alphaherpesvirus 3 [4] = assay: Antiviral activity against Varicella-zoster virus Oka harboring thymidine kinase infected in HEL cells assessed as reduction in virus plaque formation; format: functional, organism-based; settings: Human alphaherpesvirus 3, Oka
TERT-RPE1 = assay: Cytostatic activity against human hTERT-RPE1 cells; format: ADME, cell-based; settings: RPE-1
Method in brief: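 Cell proliferation was measured against the number of cells in untreated controls.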

[5] = Cytostatic activity against human HAP1 cells; format: ADME, cell-based
HL-60 = assay: Cytostatic activity against human HL60 cells; format: ADME, cell-based
Human alphaherpesvirus 3 [6] = assay: Antiviral activity against thymidine kinase deficient Varicella-zoster virus 07-1 infected in HEL cells assessed as reduction in virus plaque formation; format: functional, organism-based; settings: Human alphaherpesvirus 3, 07-1, HEL
Z-138 = assay: Cytostatic activity against human Z138 cells; format: ADME, cell-based
Human betaherpesvirus 5 [7] = assay: Antiviral activity against Human cytomegalovirus Davis assessed as reduction in virus-induced cytopathogenicity by microscopic analysis; format: functional, organism-based; settings: Human betaherpesvirus 5, Davis
Human betaherpesvirus 5 [8] = assay: Antiviral activity against Human cytomegalovirus AD169 assessed as reduction in virus-induced cytopathogenicity by microscopic analysis; format: functional, organism-based; settings: Human betaherpesvirus 5, strain AD169
CAPAN-1 = assay: Cytostatic activity against human Capan1 cells; format: ADME, cell-based
NCI-H460 = assay: Cytostatic activity against human NCI-H460 cells; format: ADME, cell-based
[9] = Cytostatic activity against human DND41 cells; format: ADME, cell-based
K562 = assay: Cytostatic activity against human K562 cells; format: ADME, cell-based

| SMILES | EC50 (Human alphaherpesvirus 1 [1]) | MCC at up to 200 µM [2] | EC50 (Human alphaherpesvirus 2) | EC50 (Human alphaherpesvirus 1 [3]) | EC50 (Human alphaherpesvirus 3 [4]) | IC50 (TERT-RPE1) | IC50 [5] | IC50 (HL-60) | EC50 (Human alphaherpesvirus 3 [6]) | IC50 (Z-138) | EC50 (Human betaherpesvirus 5 [7]) | EC50 (Human betaherpesvirus 5 [8]) | IC50 (CAPAN-1) | IC50 (NCI-H460) | IC50 [9] | IC50 (K562) |
| --- | --- | --- | --- | --- | --- | --- | --- | --- | --- | --- | --- | --- | --- | --- | --- | --- |
| Nc1nc2c(ncn2COCCO)c(=O)[nH]1 [ACYCLOVIR] | 100 µM | > 250 µM | 0.9 µM | 0.9 µM | – | – | – | – | – | – | – | – | – | – | – | – |
| O=c1c2ncn(CCC(CO)CO)c2nc2[nH]c(-c3ccc(Oc4ccccc4)cc3)cn12 | > 100 µM | > 100 µM | > 100 µM | > 100 µM | 62.8 µM | 16.9 µM | 44 µM | 63.3 µM | > 100 µM | > 100 µM | > 100 µM | > 100 µM | 46.4 µM | 47.2 µM | 90.4 µM | > 100 µM |
| O=c1c2ncn(CCCCO)c2nc2[nH]c(-c3ccccc3)cn12 | > 100 µM | > 100 µM | > 100 µM | > 100 µM | – | > 100 µM | > 100 µM | > 100 µM | – | > 100 µM | – | – | 69.1 µM | > 100 µM | > 100 µM | > 100 µM |
| O=c1c2ncn(CCC(CO)CO)c2nc2[nH]c(-c3ccc4c(c3)OCO4)cn12 | > 100 µM | ≥ 100 µM | 40.9 µM | 44.7 µM | > 20 µM | > 100 µM | > 100 µM | > 100 µM | > 100 µM | > 100 µM | > 100 µM | > 100 µM | 78.8 µM | > 100 µM | > 100 µM | > 100 µM |
| Nc1nc2c(ncn2CCC(CO)CO)c(=O)[nH]1 [PENCICLOVIR] | 0.2 µM | > 100 µM | 0.2 µM | 0.8 µM | 3.5 µM | > 100 µM | > 100 µM | > 100 µM | 33.4 µM | > 100 µM | > 100 µM | > 100 µM | 93 µM | > 100 µM | > 100 µM | > 100 µM |
| COc1cc([C@@H]2c3cc4c(cc3[C@@H](O[C@@H]3O[C@@H]5CO[C@@H](C)O[C@H]5[C@H](O)[C@H]3O)[C@H]3COC(=O)[C@H]23)OCO4)cc(OC)c1O [ETOPOSIDE] | – | – | – | – | – | 0.23 µM | 0.04 µM | 0.03 µM | – | 1.06 µM | – | – | 0.15 µM | 1.35 µM | 0.06 µM | 0.54 µM |
| O=c1c2ncn(CCCCO)c2nc2[nH]c(-c3ccc4c(c3)OCO4)cn12 | > 100 µM | > 100 µM | > 100 µM | > 100 µM | – | > 100 µM | > 100 µM | > 100 µM | – | > 100 µM | – | – | 92.8 µM | > 100 µM | > 100 µM | > 100 µM |
| Nc1nc2c(ncn2COC(CO)CO)c(=O)[nH]1 [GANCICLOVIR] | – | > 250 µM | 0.4 µM | – | – | – | – | – | – | – | – | – | – | – | – | – |
| O=c1c2ncn(CCCCO)c2nc2[nH]c(-c3cccs3)cn12 | > 100 µM | > 100 µM | > 100 µM | > 100 µM | – | > 100 µM | > 100 µM | > 100 µM | – | > 100 µM | – | – | > 100 µM | > 100 µM | > 100 µM | > 100 µM |
| CN[C@@H]1C[C@H]2O[C@@](C)([C@@H]1OC)n1c3ccccc3c3c4c(c5c6ccccc6n2c5c31)C(=O)NC4 [STAUROSPORINE] | – | – | – | – | – | 0.25 µM | – | – | – | – | – | – | – | – | – | – |
| Cc1ccc(-c2cn3c(=O)c4ncn(CCCCO)c4nc3[nH]2)cc1 | > 100 µM | > 100 µM | > 100 µM | > 100 µM | – | > 100 µM | > 100 µM | > 100 µM | – | > 100 µM | – | – | 78.9 µM | > 100 µM | > 100 µM | > 100 µM |
| CC(=O)O[C@@]12CO[C@@H]1C[C@H](O)[C@@]1(C)C(=O)[C@H](O)C3=C(C)[C@@H](OC(=O)[C@H](O)[C@@H](NC(=O)OC(C)(C)C)c4ccccc4)C[C@@](O)([C@@H](OC(=O)c4ccccc4)[C@H]21)C3(C)C [DOCETAXEL ANHYDROUS] | – | – | – | – | – | 25 µM | 1.19 µM | 0.00194 µM | – | 0.003 µM | – | – | 0.95 µM | 0.89 µM | 1.63 µM | 0.003 µM |
| O=c1[nH]c(=O)n([C@H]2C[C@H](O)[C@@H](CO)O2)cc1/C=C/Br [BRIVUDINE] | 14 µM | > 250 µM | > 250 µM | – | 0.037 µM | – | – | – | 7.9 µM | – | – | – | – | – | – | – |
| O=c1c2ncn(CCCCO)c2nc2[nH]c(-c3ccc(F)cc3)cn12 | > 100 µM | > 100 µM | > 100 µM | > 100 µM | – | > 100 µM | > 100 µM | > 100 µM | – | > 100 µM | – | – | 56.1 µM | 55.5 µM | > 100 µM | > 100 µM |
| O=c1c2ncn(CCCCO)c2nc2[nH]c(-c3ccc(Cl)cc3)cn12 | > 100 µM | > 100 µM | > 100 µM | > 100 µM | – | > 100 µM | > 100 µM | > 100 µM | – | > 100 µM | – | – | 64.4 µM | > 100 µM | > 100 µM | > 100 µM |
| Nc1ccn(C[C@@H](CO)OCP(=O)(O)O)c(=O)n1 [CIDOFOVIR] | 5 µM | > 250 µM | – | – | – | – | – | – | – | – | – | 0.72 µM | – | – | – | – |
| O=c1c2ncn(CCCCO)c2nc2[nH]c(-c3ccc(C(F)(F)F)cc3)cn12 | > 100 µM | > 100 µM | > 100 µM | > 100 µM | – | > 100 µM | 63.8 µM | > 100 µM | – | > 100 µM | – | – | 36.1 µM | 52.5 µM | > 100 µM | > 100 µM |
| COc1ccc(-c2cn3c(=O)c4ncn(CCCCO)c4nc3[nH]2)cc1 | > 100 µM | > 100 µM | > 100 µM | > 100 µM | – | > 100 µM | > 100 µM | > 100 µM | – | > 100 µM | – | – | 98.9 µM | > 100 µM | > 100 µM | > 100 µM |
